Laboratory results taken from ChEMBL document CHEMBL1138529, “Efficacy, pharmacokinetics, and metabolism of tetrahydroquinoline inhibitors of Plasmodium falciparum protein farnesyltransferase” (Antimicrob Agents Chemother, 2007).
The source made the active and inactive calls.

Assays:
[1] = Elimination half life in BALB/c mouse at 50 mg/kg, po; type: ADME, organism-based; design: dose 50 mg/kg, route oral; conditions: in vivo, read-out: beta t1/2
Procedure, shortened: (§1)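 50 mg/kg by oral gavage in 3% EtOH-7% Tween 80-90% normal saline to groups of three females (BALB/c mice, 8–10 weeks, tail bleed; Sprague-Dawley rats, 10–12 weeks, saphenous vein). Plasma extracted with acetonitrile/internal standard, LC/MS; means of three animals. Oral elimination half-life depends on absorption rate as well as elimination.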

Mus musculus = assay: Toxicity in BALB/c mouse at 50 mg/kg, po; type: organism-based; design: dose 50 mg/kg, route oral; conditions: in vivo
[2] = Cmax in Sprague-Dawley rat at 50 mg/kg, po; type: ADME, organism-based; design: dose 50 mg/kg, route oral; conditions: in vivo; procedure, shortened: as §1
[3] = target: 5-hydroxytryptamine receptor 1A (Homo sapiens) (UniProt P08908); assay: Inhibition of 5HT1A receptor at 10 uM
Procedure, shortened: (§2)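 Radioligand displacement screen by a contractor across 50 receptors, ion channels and transporters, test compound at 10 μM; decrease in specific ligand binding expressed as percentage, with >50% decrease taken as significant.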

[4] = target: Delta-type opioid receptor (Homo sapiens) (UniProt P41143); assay: Inhibition of delta opioid receptor at 10 uM
Procedure, shortened: (§3)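 Radioligand displacement at a contract lab across a panel of 50 receptors, ion channels and transporters, single test concentration 10 μM; loss of specific ligand binding reported as percent, with >50% decrease counted as significant.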

[5] = target: 5-hydroxytryptamine receptor 1B (Homo sapiens) (UniProt P28222); assay: Inhibition of 5HT1B receptor at 10 uM; procedure, shortened: as §2
Plasmodium berghei = assay: Antiplasmodial activity as reduced parasitaemia against Plasmodium berghei NK65 infected Sprague-Dawley rat at 50 mg/kg every 8 hrs peroral dose for 3 days
[6] = target: Nociceptin receptor (Homo sapiens) (UniProt P41146); assay: Inhibition of ORL1 receptor at 10 uM; procedure, shortened: as §2
[7] = Permeability from apical to basolateral side in human Caco-2 cells; type: ADME, cell-based; conditions: read-out: permeability
Salmonella typhimurium = assay: Genotoxicity in Salmonella enterica serovar Typhimurium TA100 assessed as increase in number of revertants in presence of rat liver S9 fraction by Ames test; type: toxicity, organism-based; conditions: salmonella enterica subsp. enterica serovar typhimurium
Procedure, shortened: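 Liquid-culture Ames assay run by a contractor: S. Typhimurium TA98 and TA100 exposed for 96 h in histidine-free medium, with and without rat liver S9, at 5, 10, 50 and 100 μM (plus higher concentrations); growth read spectrophotometrically by pH-indicator colour change. Parallel bacterial cytotoxicity assay at same concentrations.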

[8] = target: Sodium-dependent dopamine transporter (Homo sapiens) (UniProt Q01959); assay: Inhibition of DAT at 10 uM; procedure, shortened: as §2
[9] = target: Substance-K receptor (Homo sapiens) (UniProt P21452); assay: Inhibition of NK2 receptor at 10 uM; procedure, shortened: as §2
Rattus norvegicus [10] = assay: Toxicity in Plasmodium berghei NK65 infected Sprague-Dawley rat assessed as effect on cholesterol levels at 50 mg/kg, perorally administered every 8 hrs for 3 days; type: organism-based; design: dose 50 mg/kg, route oral; conditions: in vivo, po
Procedure, shortened: (§4)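 Female Sprague-Dawley rats, 10-12 weeks, n = 3 per schedule. Dosed 50 mg/kg by oral gavage every 8 h or every 12 h for 72 h. At the end of dosing, blood was sent to a clinical laboratory for complete blood counts, white cell differentials, electrolytes, glucose, renal function, liver enzymes and cholesterol.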

[11] = target: Galanin receptor type 2 (Homo sapiens) (UniProt O43603); assay: Inhibition of Galanin receptor type 2 at 10 uM; procedure, shortened: as §2
[12] = target: Adenosine receptor A1 (Homo sapiens) (UniProt P30542); assay: Inhibition of adenosine A1 receptor at 10 uM; procedure, shortened: as §2
[13] = target: Adenosine A2A receptor (Homo sapiens) (UniProt P29274); assay: Inhibition of adenosine A2A receptor at 10 uM
[14] = target: Kappa-type opioid receptor (Homo sapiens) (UniProt P41145); assay: Inhibition of kappa opioid receptor at 10 uM; procedure, shortened: as §3
[15] = Inhibition of Sodium channel site 2 at 10 uM
Procedure, shortened: (§5)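 Radioligand displacement screen at a 10 μM test concentration, run by a contract lab across a panel of 50 receptors, pharmacologically active ion channels and transporters. The read-out is the decrease in specific radiolabeled ligand binding, expressed as a percentage. A decrease above 50% was considered significant.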

[16] = target: Cholecystokinin receptor type A (Homo sapiens) (UniProt P32238); assay: Inhibition of CCK1 receptor at 10 uM; procedure, shortened: as §2
Rattus norvegicus [17] = assay: Toxicity in Plasmodium berghei NK65 infected Sprague-Dawley rat assessed as effect on electrolyte levels at 50 mg/kg, perorally administered every 12 hrs for 3 days; type: organism-based; design: dose 50 mg/kg, route oral; conditions: in vivo, po; procedure, shortened: as §4
[18] = target: D(1A) dopamine receptor (Homo sapiens) (UniProt P21728); assay: Inhibition of dopamine D1 receptor at 10 uM; procedure, shortened: as §3
[19] = Inhibition of […] GABA receptor at 10 uM; procedure, shortened: as §5
[20] = Inhibition of Potassium channel at 10 uM; procedure, shortened: as §5
[21] = target: Vasoactive intestinal polypeptide receptor 1 (Homo sapiens) (UniProt P32241); assay: Inhibition of VIP1 receptor at 10 uM; procedure, shortened: as §2
[22] = target: Type-1 angiotensin II receptor (Homo sapiens) (UniProt P30556); assay: Inhibition of angiotensin AT1 receptor at 10 uM; procedure, shortened: as §3
[23] = Metabolic stability in rat liver microsomes; type: ADME, Microsome
Procedure, shortened: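 Pooled female liver microsomes at 0.5 mg/ml in 0.1 M potassium phosphate pH 7.4, 3 mM MgCl2, 1 mM EDTA, with NADPH regenerating system (1 mM NADP+, 5 mM glucose-6-phosphate, 1 U/ml G6PDH). Preincubated 10 min at 37°C, then compound added to 1 μM final. Time points quenched with 3 volumes acetonitrile plus internal standard; parent quantified by LC/MS; half-life reported.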

[24] = target: Neurotensin receptor type 1 (Homo sapiens) (UniProt P30989); assay: Inhibition of NTS1 receptor at 10 uM; procedure, shortened: as §2
Rattus norvegicus [25] = assay: Toxicity in Plasmodium berghei NK65 infected Sprague-Dawley rat assessed as effect on renal function at 50 mg/kg, perorally administered every 12 hrs for 3 days; type: organism-based; design: dose 50 mg/kg, route oral; conditions: in vivo, po, in the assay text read “every 8 hrs” for “every 12 hrs”; procedure, shortened: as §4

Chain of Adenosine receptor A1 (Homo sapiens) (P30542 whole entry): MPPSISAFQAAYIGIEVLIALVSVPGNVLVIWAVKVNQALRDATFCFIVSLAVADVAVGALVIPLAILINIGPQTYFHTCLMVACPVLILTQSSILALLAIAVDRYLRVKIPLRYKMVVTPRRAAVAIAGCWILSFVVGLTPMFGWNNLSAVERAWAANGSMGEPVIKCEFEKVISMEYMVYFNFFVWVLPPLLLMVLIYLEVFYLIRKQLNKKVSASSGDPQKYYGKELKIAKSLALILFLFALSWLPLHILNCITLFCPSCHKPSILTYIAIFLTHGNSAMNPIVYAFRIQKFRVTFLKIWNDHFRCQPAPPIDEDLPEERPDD
Chain of Galanin receptor type 2 (Homo sapiens) (O43603 whole entry): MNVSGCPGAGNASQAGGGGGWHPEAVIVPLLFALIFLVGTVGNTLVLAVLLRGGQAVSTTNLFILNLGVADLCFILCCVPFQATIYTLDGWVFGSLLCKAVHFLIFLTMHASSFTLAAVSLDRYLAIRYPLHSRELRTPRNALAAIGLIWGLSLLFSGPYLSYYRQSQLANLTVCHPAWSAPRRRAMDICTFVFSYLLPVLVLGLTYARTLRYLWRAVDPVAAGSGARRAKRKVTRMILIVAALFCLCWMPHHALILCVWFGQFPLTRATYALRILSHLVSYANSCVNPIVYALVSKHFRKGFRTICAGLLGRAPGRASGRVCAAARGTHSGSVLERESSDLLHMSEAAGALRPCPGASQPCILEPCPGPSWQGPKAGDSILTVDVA
Chain of Sodium-dependent dopamine transporter (Homo sapiens) (Q01959 whole entry): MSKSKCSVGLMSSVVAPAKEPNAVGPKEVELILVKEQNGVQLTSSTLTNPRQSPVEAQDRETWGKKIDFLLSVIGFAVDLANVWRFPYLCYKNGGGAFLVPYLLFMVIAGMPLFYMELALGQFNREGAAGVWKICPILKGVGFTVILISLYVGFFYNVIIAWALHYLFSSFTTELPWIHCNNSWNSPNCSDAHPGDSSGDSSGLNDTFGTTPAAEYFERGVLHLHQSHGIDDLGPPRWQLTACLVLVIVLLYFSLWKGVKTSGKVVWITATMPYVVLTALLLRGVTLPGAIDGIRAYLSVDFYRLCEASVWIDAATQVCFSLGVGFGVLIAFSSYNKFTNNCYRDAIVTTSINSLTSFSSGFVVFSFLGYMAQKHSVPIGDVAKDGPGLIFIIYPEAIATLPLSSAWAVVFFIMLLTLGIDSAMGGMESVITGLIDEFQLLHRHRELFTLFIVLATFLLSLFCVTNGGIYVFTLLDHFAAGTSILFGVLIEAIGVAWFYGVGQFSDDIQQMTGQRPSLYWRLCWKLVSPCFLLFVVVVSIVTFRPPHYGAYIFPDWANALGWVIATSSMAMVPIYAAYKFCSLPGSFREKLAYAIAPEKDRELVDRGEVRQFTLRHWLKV
Chain of Nociceptin receptor (Homo sapiens) (P41146 whole entry): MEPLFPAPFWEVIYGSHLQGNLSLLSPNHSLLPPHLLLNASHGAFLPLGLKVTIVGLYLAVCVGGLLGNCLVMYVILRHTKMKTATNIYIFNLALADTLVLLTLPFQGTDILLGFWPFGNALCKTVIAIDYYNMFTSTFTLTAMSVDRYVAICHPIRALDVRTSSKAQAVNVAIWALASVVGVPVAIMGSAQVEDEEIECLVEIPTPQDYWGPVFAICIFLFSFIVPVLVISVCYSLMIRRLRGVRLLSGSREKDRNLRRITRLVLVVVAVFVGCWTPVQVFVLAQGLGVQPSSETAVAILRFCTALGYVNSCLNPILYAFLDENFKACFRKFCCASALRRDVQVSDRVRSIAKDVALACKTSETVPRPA
Chain of Kappa-type opioid receptor (Homo sapiens) (P41145 whole entry): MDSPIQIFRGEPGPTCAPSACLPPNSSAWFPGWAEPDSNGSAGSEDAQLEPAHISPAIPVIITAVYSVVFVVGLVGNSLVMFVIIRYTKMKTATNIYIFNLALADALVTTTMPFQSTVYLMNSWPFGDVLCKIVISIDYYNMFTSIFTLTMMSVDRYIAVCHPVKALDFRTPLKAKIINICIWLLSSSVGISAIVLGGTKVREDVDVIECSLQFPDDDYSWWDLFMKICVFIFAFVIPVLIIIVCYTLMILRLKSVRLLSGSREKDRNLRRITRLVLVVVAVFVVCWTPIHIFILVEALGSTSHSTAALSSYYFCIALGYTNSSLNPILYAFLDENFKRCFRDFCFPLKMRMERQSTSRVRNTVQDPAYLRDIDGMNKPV
Chain of D(1A) dopamine receptor (Homo sapiens) (P21728 whole entry): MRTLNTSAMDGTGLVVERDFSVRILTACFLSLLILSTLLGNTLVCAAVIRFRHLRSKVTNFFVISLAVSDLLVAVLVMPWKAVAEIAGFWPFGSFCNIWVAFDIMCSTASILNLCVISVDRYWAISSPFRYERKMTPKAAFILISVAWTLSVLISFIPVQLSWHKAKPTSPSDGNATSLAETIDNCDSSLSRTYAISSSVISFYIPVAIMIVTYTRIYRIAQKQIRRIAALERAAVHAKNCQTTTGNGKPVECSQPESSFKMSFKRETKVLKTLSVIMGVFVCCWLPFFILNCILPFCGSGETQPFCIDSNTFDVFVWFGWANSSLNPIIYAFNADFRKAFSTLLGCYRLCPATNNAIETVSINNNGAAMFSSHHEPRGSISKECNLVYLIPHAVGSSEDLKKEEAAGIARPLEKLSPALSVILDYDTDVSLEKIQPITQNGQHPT
Chain of 5-hydroxytryptamine receptor 1B (Homo sapiens) (P28222 whole entry): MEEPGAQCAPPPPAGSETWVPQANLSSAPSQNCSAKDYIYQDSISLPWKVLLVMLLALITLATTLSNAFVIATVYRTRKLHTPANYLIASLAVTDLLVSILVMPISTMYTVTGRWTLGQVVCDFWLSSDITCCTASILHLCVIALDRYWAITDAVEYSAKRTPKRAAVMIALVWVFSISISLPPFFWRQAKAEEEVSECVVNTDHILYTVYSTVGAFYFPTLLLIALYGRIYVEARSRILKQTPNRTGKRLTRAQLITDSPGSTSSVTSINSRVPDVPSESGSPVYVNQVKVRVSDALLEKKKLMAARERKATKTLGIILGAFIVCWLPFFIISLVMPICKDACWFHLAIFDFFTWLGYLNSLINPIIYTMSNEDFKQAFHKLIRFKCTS
Chain of 5-hydroxytryptamine receptor 1A (Homo sapiens) (P08908 whole entry): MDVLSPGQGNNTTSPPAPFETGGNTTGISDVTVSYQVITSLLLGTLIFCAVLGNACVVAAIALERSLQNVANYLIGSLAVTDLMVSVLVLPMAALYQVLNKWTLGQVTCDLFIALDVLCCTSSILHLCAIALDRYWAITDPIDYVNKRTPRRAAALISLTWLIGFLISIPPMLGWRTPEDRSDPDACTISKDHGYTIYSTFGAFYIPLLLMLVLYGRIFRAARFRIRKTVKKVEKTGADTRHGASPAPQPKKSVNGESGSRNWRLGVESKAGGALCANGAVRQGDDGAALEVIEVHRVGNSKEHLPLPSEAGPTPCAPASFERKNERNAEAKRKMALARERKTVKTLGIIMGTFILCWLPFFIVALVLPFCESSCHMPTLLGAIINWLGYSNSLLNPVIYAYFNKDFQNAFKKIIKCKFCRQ
Chain of Cholecystokinin receptor type A (Homo sapiens) (P32238 whole entry): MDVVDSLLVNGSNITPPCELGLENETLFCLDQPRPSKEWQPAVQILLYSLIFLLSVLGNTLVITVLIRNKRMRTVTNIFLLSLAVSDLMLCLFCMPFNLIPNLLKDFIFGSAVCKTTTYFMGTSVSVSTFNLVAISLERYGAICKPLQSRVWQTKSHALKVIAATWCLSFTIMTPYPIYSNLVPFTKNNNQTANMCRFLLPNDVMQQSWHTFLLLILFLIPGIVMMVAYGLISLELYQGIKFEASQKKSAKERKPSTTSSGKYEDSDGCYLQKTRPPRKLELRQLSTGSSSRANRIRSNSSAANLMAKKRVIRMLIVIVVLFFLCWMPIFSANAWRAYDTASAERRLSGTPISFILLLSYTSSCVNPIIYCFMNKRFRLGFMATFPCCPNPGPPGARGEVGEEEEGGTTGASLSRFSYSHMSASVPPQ
Chain of Neurotensin receptor type 1 (Homo sapiens) (P30989 whole entry): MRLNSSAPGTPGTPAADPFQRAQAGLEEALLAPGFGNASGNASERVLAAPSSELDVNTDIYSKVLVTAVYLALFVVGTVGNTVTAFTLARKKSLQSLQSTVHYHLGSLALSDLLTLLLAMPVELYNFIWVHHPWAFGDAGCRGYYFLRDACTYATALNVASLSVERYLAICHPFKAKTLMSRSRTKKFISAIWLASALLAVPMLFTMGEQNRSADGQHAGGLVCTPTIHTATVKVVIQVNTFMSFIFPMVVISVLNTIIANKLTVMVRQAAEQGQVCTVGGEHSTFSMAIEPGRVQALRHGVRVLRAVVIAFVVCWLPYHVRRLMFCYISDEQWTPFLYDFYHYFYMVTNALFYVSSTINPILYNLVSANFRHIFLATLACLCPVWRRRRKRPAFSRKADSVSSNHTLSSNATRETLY
Chain of Vasoactive intestinal polypeptide receptor 1 (Homo sapiens) (P32241 whole entry): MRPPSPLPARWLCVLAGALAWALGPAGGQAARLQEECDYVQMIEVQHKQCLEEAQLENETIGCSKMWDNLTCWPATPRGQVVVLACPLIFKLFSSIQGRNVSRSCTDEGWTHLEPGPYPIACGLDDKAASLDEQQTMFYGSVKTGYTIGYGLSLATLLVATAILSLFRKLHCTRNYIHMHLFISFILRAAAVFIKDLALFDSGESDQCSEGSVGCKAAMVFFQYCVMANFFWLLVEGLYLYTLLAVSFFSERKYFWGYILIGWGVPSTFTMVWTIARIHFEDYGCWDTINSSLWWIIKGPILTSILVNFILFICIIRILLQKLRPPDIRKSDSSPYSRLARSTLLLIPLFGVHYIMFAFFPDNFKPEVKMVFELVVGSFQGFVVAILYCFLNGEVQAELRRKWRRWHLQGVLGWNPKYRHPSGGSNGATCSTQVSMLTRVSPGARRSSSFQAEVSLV

For `COC(=O)N1CCC(CN(C2Cc3cc(C#N)ccc3N(Cc3cncn3C)C2)S(=O)(=O)c2ccccn2)CC1` (stereo not drawn), the half-life [1] was 18 min, the Activity (Mus musculus) was “Non-toxic” and the Cmax [2] was 4.5 µM. The inhibition [3] was “inactive”, the inhibition [4] was “inactive” and the inhibition [5] was “inactive”. For the same compound, the Activity (Plasmodium berghei) was “Active”, the inhibition [6] was “inactive” and the Papp A→B [7] was 1.1 ×10⁻⁶ cm/s. The Activity (Salmonella typhimurium) was “Non-toxic”, the inhibition [8] was “inactive” and the inhibition [9] was “inactive”. For the same compound, the Activity (Rattus norvegicus [10]) was “Non-toxic”, the inhibition [11] was “inactive” and the inhibition [12] was “inactive”. The inhibition [13] was “inactive”, the inhibition [14] was “inactive” and the inhibition [15] was “inactive”. For the same compound, the inhibition [16] was “inactive”, the Activity (Rattus norvegicus [17]) was “Non-toxic” and the inhibition [18] was “inactive”. The inhibition [19] was “inactive”, the inhibition [20] was “inactive” and the inhibition [21] was “inactive”. The inhibition [22] was “inactive”, the half-life [23] was 14 min and the inhibition [24] was “inactive”. The Activity (Rattus norvegicus [25]) was “Non-toxic”.
